NR2E3 ag-1: NR2E3 (human) agonism | GST-NR2E3/biotin-RetCOR TR-FRET, 1536-well | inhibition of corepressor binding, % at 4.78 µM | 0.12% of 320,000 active | AID 2300;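 active means percent inhibition above the cutoff of mean plus 3 SD of all tested compounds, set per screening campaign, cut at about 20% in these data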;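 further: 0% = DMSO wells and 100% = biotin wells as full block of FRET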
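Material: NR2E3–RetCOR corepressor complex / Amount: 1.35 nM GST-NR2E3 / Medium: Tris pH 7.5 / Compound: single nominal compound dose of 4.8 µM / Incubation: 5 h at 4 °C / Technique: TR-FRET, Eu(K)-anti-GST donor, streptavidin-D2 acceptor, ex 340, em 617/671 nm / Read-out basis: percent loss of FRET ratio relative to control wells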
rCAG binder: molecules binding r(CAG) RNA repeats. r(CAG) RNA repeat, TO-PRO-1 dye displacement fluorescence. inhibition, % at 3 µM. 1.3% of 370,000 active. AID 651821;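 active means inhibition above the plate cutoff, the mean of all test compounds on that plate plus 3 SD, cut at about 35% in these data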;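 further: 0% = DMSO alone and 100% = 100 µM mitoxantrone as full dye displacement; higher means more dye released from RNA so lower well fluorescence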
NR2E3 ag-2: agonists of human NR2E3 nuclear receptor. Q9Y5X4. CHO-S Gal4-NCOR/VP16-NR2E3 two-hybrid, luciferase. inhibition of corepressor binding, % at 3.98 µM. 0.35% of 360,000 active;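 active means inhibition above the mean of all tested compounds plus 3 SD, cut at about 70% in these data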;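 further: 0% = DMSO with NR2E3 transfected cells and 100% = cells lacking NR2E3 construct; higher means lower luciferase signal from less NR2E3 corepressor binding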
Rev-erbA mod: modulators of human Rev-erb alpha DNA binding; P20393; Rev-erbα–FITC-DNA binding, fluorescence polarization, 90 min; activity, % at 10 µM; 0.79% of 370,000 active; AID 1259318;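 active means activity above about 14%, limit read from the data; passing the limit was not always enough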;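 further: 0% = DMSO wells with 35 nM protein and 100% = DMSO wells with 750 nM protein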
Target sequence (P20393 whole entry, looked up): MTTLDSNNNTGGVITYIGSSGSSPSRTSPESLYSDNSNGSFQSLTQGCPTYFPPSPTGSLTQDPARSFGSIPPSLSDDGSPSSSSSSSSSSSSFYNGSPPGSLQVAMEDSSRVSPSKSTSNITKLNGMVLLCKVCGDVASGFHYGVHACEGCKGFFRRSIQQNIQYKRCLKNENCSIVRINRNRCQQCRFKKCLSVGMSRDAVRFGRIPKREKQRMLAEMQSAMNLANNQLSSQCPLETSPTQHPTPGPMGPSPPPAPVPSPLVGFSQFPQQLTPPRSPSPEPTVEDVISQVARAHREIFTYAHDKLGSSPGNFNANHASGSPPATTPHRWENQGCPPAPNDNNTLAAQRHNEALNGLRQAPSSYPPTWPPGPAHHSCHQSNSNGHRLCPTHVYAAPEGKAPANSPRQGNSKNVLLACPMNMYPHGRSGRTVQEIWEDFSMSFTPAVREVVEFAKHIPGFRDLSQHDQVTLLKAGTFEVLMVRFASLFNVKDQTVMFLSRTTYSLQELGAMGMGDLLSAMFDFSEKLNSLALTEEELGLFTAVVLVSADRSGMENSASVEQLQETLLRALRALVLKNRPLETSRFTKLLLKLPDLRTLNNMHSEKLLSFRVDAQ
PG9 Ab binder: small molecules binding HIV-1 gp120 antibody PG9; TR-FRET gp120-PG9 antibody binding; inhibition, % at 6.7 µM; 0.43% of 360,000 active; in the data active means inhibition above about 8.5%
rCAG bind conf: r(CAG) RNA repeat binding, confirmation; shares compounds with rCAG binder; TO-PRO-1 dye displacement fluorescence; 70% of 4,300 active; inhibition, % at 3 µM;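 active means inhibition above a per-plate cutoff, the mean inhibition of sample wells plus 3 SD, cut at about 35% in these data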;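 further: loss of TO-PRO-1 fluorescence as compound displaces dye from 1x1 AA loop RNA; 0% = DMSO only wells and 100% = 100 µM mitoxantrone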
dCAG dye counter: DNA CAG dye complex inhibition counter-screen; shares compounds with rCAG binder; d(CAG) DNA oligo TO-PRO-1 dye displacement, fluorescence; inhibition, % at 3 µM; 94% of 4,300 active; AID 652068;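 active means inhibition above its plate's cutoff, the mean test-well inhibition plus 3 SD, cut at about 4.8% in these data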;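 further: 0% = DNA dye mix with DMSO and 100% = 100 µM mitoxantrone; hits displace the dye from DNA and so lower well fluorescence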
Starred values were filed as active, the others as inactive; / = no result shown. An excerpt weighted towards active compounds, which were near 2.6% of everything screened.

SMILES | NR2E3 ag-1 | rCAG binder | NR2E3 ag-2 | Rev-erbA mod | PG9 Ab binder | rCAG bind conf | dCAG dye counter
O=C(NNC(=S)Nc1ccc(Cl)cc1Cl)c1ccc(N2CCOCC2)c([N+](=O)[O-])c1 | -3 | 95* | -17 | -4 | 2 | 87* | 63*
NS(=O)(=O)c1cccc(C(=O)NC2CCSc3ccccc32)c1 (stereo not given) | 4 | 4 | -3 | 5 | 0 | / | /
CCOC(=O)C1CCCN(S(=O)(=O)c2cc3c(cc2Br)CCN3C(=O)CC)C1 (stereo not given) | / | 3 | / | -3 | / | / | /
COCCN1C(=O)/C(=C2/C(=O)N(CC(=O)Nc3ccccc3Cl)c3ccccc32)SC1=S | 3 | 0 | -17 | -4 | 0 | / | /
O=C(NCc1ccccc1Cl)c1cccc2c1C(=O)c1ccc(-c3ccc(OC(F)(F)F)cc3)cc1S2(=O)=O | / | / | 15 | / | / | / | /
Cc1cc(Oc2ccc(Cl)cc2)nc(-c2ccccn2)n1 | 2 | 88* | -24 | -1 | 1 | 0 | -1
O=C(Cc1ccc(NC(=O)C2CCCN(C(=O)c3ccccc3)C2)cc1)Nc1ccc(C(=O)N2CCOCC2)cc1 (stereo not given) | / | 2 | -4 | 0 | -1 | / | /
Cc1ccc([N+](=O)[O-])cc1N(CC(=O)Nc1ccc(S(=O)(=O)Nc2cccc(C(F)(F)F)c2)cc1)S(C)(=O)=O | 0 | 58* | 28 | 8 | -3 | 56* | 18*
O=C(CNC(=O)c1ccc(-c2ccccc2)cc1)Nc1ccc(S(=O)(=O)Nc2ncccn2)cc1 | 1 | 38* | 1 | 0 | 0 | 29 | 10*
Cc1ccc(Nc2nnc(SCC(O)=C(C#N)c3nc4ccccc4[nH]3)s2)c(C)c1 | / | 57* | -25 | 3 | 0 | 45* | 21*
O=C(N/N=C/c1cccc(F)c1)c1cc(-c2ccco2)nc2ccccc12 | 8 | 45* | -90 | -26 | 1 | 41* | 26*
Cc1oc2cc3oc(=O)c(CC(=O)O)c(C)c3cc2c1-c1ccccc1 | 1 | 47* | -6 | -9 | -2 | 39* | 11*
C/C(=N\NC(=O)c1cccc(S(=O)(=O)Nc2ccccc2Cl)c1)c1ccco1 | 5 | 48* | 14 | -4 | -1 | 18 | 6.8*
COC(=O)c1sc(N2C(=O)C(O)=C(C(=O)c3ccc(C)o3)C2c2cccs2)nc1C (stereo not given) | 8 | 48* | -10 | 0 | 0 | 48* | 17*
CCC(c1nnnn1-c1ccc2c(c1)OCCO2)N1CCN(Cc2c(F)cccc2Cl)CC1 (stereo not given) | / | 4 | -19 | 0 | 1 | / | /
COc1ccc(C2=NN(c3ccccc3)C(c3cn(CCC(=O)O)nc3-c3ccccc3)C2)cc1 (stereo not given) | 3 | 39* | -6 | 4 | 0 | 46* | 12*
COc1cccc([C@@H]2CC=C(C(=O)O)[C@H](c3ccccc3)N2S(=O)(=O)c2ccc(C)cc2)c1 | 0 | 43* | -33 | -2 | -3 | 37* | 8.9*
O=C(/C=C/c1ccco1)NC(=S)Nc1ccc(Cl)cn1 | 1 | 39* | -10 | 1 | -1 | 14 | 6.9*
COc1cc(/C=C2/SC(=O)NC2=O)ccc1OC(=O)c1ccco1 | 3 | 13 | -27 | -2 | -3 | / | /
Cc1ccc(S(=O)(=O)N2[C@@H](c3ccc4c(c3)OCO4)C(C(=O)O)=C[C@H]2CC2CCCC2)cc1 | / | 67* | -2 | 2 | -2 | 61* | 25*
COc1ccc(NC(=O)C[C@H]2C(=O)N(C3CCCCC3)C[C@@H]2c2ccc(OC)cc2)cc1 | / | 2 | -22 | -3 | -1 | / | /
CC(C)c1ccc(CC(=O)N2CCC2(C)C(=O)NS(=O)(=O)c2ccc(Cl)s2)cc1 (stereo not given) | / | 40* | -2 | -7 | -2 | 41* | 11*
COc1cccc(CNC(=O)c2c[nH]n3c(=O)c(Cl)c(C)nc23)c1 | 1 | 61* | -24 | -2 | -1 | 35* | 8.0*
CC(=O)Nc1nc2ccc(S(=O)(=O)N3CCCC3)cc2s1 | 2 | 3 | -17 | -1 | -1 | / | /
COc1cccc(NC(=O)CN(C)C(=O)c2cc(S(=O)(=O)N3CCCCCC3)ccc2OC)c1 | 3 | 2 | -27 | -4 | 0 | / | /
SMILES | NR2E3 ag-1 | rCAG binder | NR2E3 ag-2 | Rev-erbA mod | PG9 Ab binder | rCAG bind conf | dCAG dye counter
COc1ccc2oc(C(=O)Nc3ccc(N4CCOCC4)cc3)c(C)c2c1 | 1 | 25 | -80 | -5 | -1 | / | /
CCOC(=O)c1c(/N=C/c2cc([N+](=O)[O-])ccc2O)sc(C)c1C | 3 | 65* | -13 | 4 | -5 | 9 | 7.2*
Cc1ccc(-n2[nH]c(C)c(C=Nc3ccc(S(=O)(=O)Nc4nccs4)cc3)c2=O)cc1 | -1 | / | / | / | / | / | /
Cc1cccc(C)c1-n1cccc1/C=C1\SC(=S)N(c2cccc(C(=O)O)c2)C1=O | -3 | 84* | -124 | -9 | -2 | 78* | 41*
Cc1ccc(C(=O)N/N=C(/CC(=O)c2cccs2)C(F)(F)F)cc1 | -3 | 45* | -79 | 2 | -2 | 32 | 7.6*
COc1cc(/C=C2\S/C(=N/S(=O)(=O)Cc3ccccc3)NC2=O)c([N+](=O)[O-])cc1OC | 5 | 78* | -26 | -6 | 1 | 71* | 33*
CSc1nc(SCC(=O)O)c2sc3nc(-c4ccccc4)c4c(c3c2n1)CCC4 | / | 39* | 20 | -11 | 1 | 63* | 38*
COc1ccc(NS(=O)(=O)c2ccc3nc(COc4ccc5ccccc5c4)[nH]c3c2)cc1 | 1 | 51* | -11 | 0 | 0 | 19 | 14*
CC[C@@H]1/C=C(/C)C[C@H](C)C[C@H](OC)[C@H]2O[C@@](O)(C(=O)C(=O)N3CCCC[C@H]3C(=O)O[C@H](/C(C)=C/[C@@H]3CC[C@H](Cl)[C@H](OC)C3)[C@H](C)[C@@H](O)CC1=O)[C@H](C)C[C@@H]2OC | / | / | / | 11 | / | / | /
CC(=O)NS(=O)(=O)c1ccc(NC(=O)c2ccc3c(c2)C(=O)N(CCC(C)C)C3=O)cc1 | -2 | 58* | -7 | 0 | -1 | 59* | 19*
COc1cc2c(cc1NC(=O)c1ccccc1-c1ccccc1C(=O)O)-c1ccccc1C2 | / | 66* | 16 | -6 | -2 | 60* | 20*
CC(C)C[C@@H]1COc2cc(NCCCN3CCOCC3)ccc2S(=O)(=O)N1 | / | -1 | / | 5 | 2 | / | /
C[C@@H]1CN([C@@H](C)CO)C(=O)c2cc(Br)cnc2O[C@@H]1CN(C)Cc1ccccn1 | / | 0 | / | -10 | 0 | / | /
COc1ccc(C(=O)O)cc1NC(=S)NC(=O)/C=C/c1ccc(C(C)C)cc1 | -4 | 57* | 1 | -4 | 0 | 75* | 40*
CCOC(=O)C1=C[C@@H](CC)N(S(=O)(=O)c2ccc(C)cc2)[C@H]1c1ccccc1 | / | -2 | 2 | 1 | -1 | / | /
COc1ccc(C(=O)N[C@H](C(=O)NCCCSc2ccccc2)C(C)C)cc1 | / | -1 | -52 | 12 | -1 | / | /
CC(O)CNc1ncnc2nc[nH]c12 (stereo not given) | 1 | -3 | -18 | -3 | 2 | / | /
